# Legend:
# Assay type in all cases: functional
# CCRF-CEM = test: Growth inhibition of human CCRF-CEM cells at 10 uM after 48 hrs by coulter counting; conditions: read-out: GI
# In short: (§1)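 Single-dose primary screen across the full NCI 60-cell-line panel. Stocks were made in DMSO and diluted in PBS to a final DMSO below 1%. Cultures at 6 × 10⁴ cells/ml were run in duplicate wells alongside PBS/DMSO vehicle controls at 37 °C in humidified 5% CO₂. Data were expressed as percent growth of treated cells.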
# IGROV-1 = test: Growth inhibition of human IGROV1 cells at 10 uM after 48 hrs by coulter counting; conditions: IGROV-1, 48 h, read-out: GI; in short: as §1
# HCC 2998 = test: Growth inhibition of human HCC2998 cells at 10 uM after 48 hrs by coulter counting; conditions: HCC 2998, 48 h, read-out: GI; in short: as §1
# HOP-62 = test: Growth inhibition of human HOP62 cells at 10 uM after 48 hrs by coulter counting; conditions: HOP-62, 48 h, read-out: GI; in short: as §1
# UO-31 = test: Growth inhibition of human UO31 cells at 10 uM after 48 hrs by coulter counting; conditions: UO-31, 48 h, read-out: GI
# In short: (§2)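 Single-dose screen in the NCI 60 human tumor cell line panel (nine subpanels). Compounds dissolved in DMSO and diluted in phosphate buffered saline, keeping final DMSO below 1%. Added in duplicate wells to cells at 6 × 10⁴ cells/ml. Controls held PBS and DMSO at matching dilutions. Incubated at 37 °C, humidified, 5% CO₂. Reported as percent growth of treated cells.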
# OVCAR-4 = test: Growth inhibition of human OVCAR4 cells at 10 uM after 48 hrs by coulter counting; conditions: OVCAR-4, 48 h, read-out: GI; in short: as §1
# A498 = test: Growth inhibition of human A498 cells at 10 uM after 48 hrs by coulter counting; conditions: A498, 48 h, read-out: GI; in short: as §1
# SK-MEL-28 = test: Growth inhibition of human SK-MEL-28 cells at 10 uM after 48 hrs by coulter counting; conditions: SK-MEL-28, 48 h, read-out: GI; in short: as §1
# HT-29 = test: Growth inhibition of human HT-29 cells at 10 uM after 48 hrs by coulter counting; conditions: HT-29, 48 h, read-out: GI; in short: as §1
# UACC-257 = test: Growth inhibition of human UACC257 cells at 10 uM after 48 hrs by coulter counting; conditions: UACC-257, 48 h, read-out: GI; in short: as §2
# SK-MEL-2 = test: Growth inhibition of human SK-MEL-2 cells at 10 uM after 48 hrs by coulter counting; conditions: SK-MEL-2, 48 h, read-out: GI; in short: as §1
# SF-268 = test: Growth inhibition of human SF268 cells at 10 uM after 48 hrs by coulter counting; conditions: SF-268, 48 h, read-out: GI; in short: as §1
# SNB-75 = test: Growth inhibition of human SNB75 cells at 10 uM after 48 hrs by coulter counting; conditions: SNB-75, 48 h, read-out: GI; in short: as §1
# RPMI-8226 = test: Growth inhibition of human RPMI8226 cells at 10 uM after 48 hrs by coulter counting; conditions: RPMI-8226, 48 h, read-out: GI; in short: as §1
# NCI-H522 = test: Growth inhibition of human NCI-H522 cells at 10 uM after 48 hrs by coulter counting; conditions: NCI-H522, 48 h, read-out: GI; in short: as §1
# NCI-H23 = test: Growth inhibition of human NCI-H23 cells at 10 uM after 48 hrs by coulter counting; conditions: NCI-H23, 48 h, read-out: GI; in short: as §1
# MDA-MB-435 = test: Growth inhibition of human MDA-MB-435 cells at 10 uM after 48 hrs by coulter counting; conditions: MDA-MB-435, 48 h, read-out: GI; in short: as §1
# MOLT-4 = test: Growth inhibition of human MOLT4 cells at 10 uM after 48 hrs by coulter counting; conditions: MOLT-4, 48 h, read-out: GI; in short: as §1
# BT-549 = test: Growth inhibition of human BT549 cells at 10 uM after 48 hrs by coulter counting; conditions: BT-549, 48 h, read-out: GI; in short: as §1
# EKVX = test: Growth inhibition of human EKVX cells at 10 uM after 48 hrs by coulter counting; conditions: read-out: GI; in short: as §1
# SNB-19 = test: Growth inhibition of human SNB19 cells at 10 uM after 48 hrs by coulter counting; conditions: SNB-19, 48 h, read-out: GI; in short: as §1
# T47D = test: Growth inhibition of human T47D cells at 10 uM after 48 hrs by coulter counting; conditions: read-out: GI; in short: as §2
# KM12 = test: Growth inhibition of human KM12 cells at 10 uM after 48 hrs by coulter counting; conditions: KM12, 48 h, read-out: GI; in short: as §1
# SK-MEL-5 = test: Growth inhibition of human SK-MEL-5 cells at 10 uM after 48 hrs by coulter counting; conditions: SK-MEL-5, 48 h, read-out: GI; in short: as §1
# MCF7 = test: Growth inhibition of human MCF7 cells at 10 uM after 48 hrs by coulter counting; conditions: MCF7, 48 h, read-out: GI; in short: as §1
# NCI/ADR-RES = test: Growth inhibition of human NCI/ADR-RES cells at 10 uM after 48 hrs by coulter counting; conditions: read-out: GI; in short: as §1
# ACHN = test: Growth inhibition of human ACHN cells at 10 uM after 48 hrs by coulter counting; conditions: read-out: GI; in short: as §1
# HL-60(TB) = test: Growth inhibition of human HL-60(TB) cells at 10 uM after 48 hrs by coulter counting; conditions: HL-60, 48 h, read-out: GI
# In short: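 Test compound was dissolved in DMSO and diluted in phosphate-buffered saline to a final DMSO level below 1%. Dilutions were plated in duplicate with cell culture at 6 × 10⁴ cells/ml. Vehicle controls held PBS and DMSO at matching dilutions. Incubation was at 37 °C, humidified, under 5% CO₂. Data were reported as percent growth of treated cells.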
# UACC-62 = test: Growth inhibition of human UACC62 cells at 10 uM after 48 hrs by coulter counting; conditions: UACC-62, 48 h, read-out: GI; in short: as §2
# U-251 = test: Growth inhibition of human U251 cells at 10 uM after 48 hrs by coulter counting; conditions: U-251, 48 h, read-out: GI; in short: as §2
# HCT-116 = test: Growth inhibition of human HCT116 cells at 10 uM after 48 hrs by coulter counting; conditions: HCT-116, 48 h, read-out: GI; in short: as §1
# SF-295 = test: Growth inhibition of human SF295 cells at 10 uM after 48 hrs by coulter counting; conditions: SF-295, 48 h, read-out: GI; in short: as §1
# NCI-H460 = test: Growth inhibition of human NCI-H460 cells at 10 uM after 48 hrs by coulter counting; conditions: NCI-H460, 48 h, read-out: GI; in short: as §1
# SF-539 = test: Growth inhibition of human SF539 cells at 10 uM after 48 hrs by coulter counting; conditions: SF-539, 48 h, read-out: GI; in short: as §1
# DU-145 = test: Growth inhibition of human DU145 cells at 10 uM after 48 hrs by coulter counting; conditions: DU-145, 48 h, read-out: GI; in short: as §1
# M14 = test: Growth inhibition of human M14 cells at 10 uM after 48 hrs by coulter counting; conditions: M14, 48 h, read-out: GI; in short: as §1
# NCI-H226 = test: Growth inhibition of human NCI-H226 cells at 10 uM after 48 hrs by coulter counting; conditions: NCI-H226, 48 h, read-out: GI; in short: as §1
# CAKI-1 = test: Growth inhibition of human Caki1 cells at 10 uM after 48 hrs by coulter counting; conditions: CAKI-1, 48 h, read-out: GI; in short: as §1
# [1] = Growth inhibition of human NCI-322M cells at 10 uM after 48 hrs by coulter counting; conditions: read-out: GI; in short: as §1
# LOX IMVI = test: Growth inhibition of human LOXIMVI cells at 10 uM after 48 hrs by coulter counting; conditions: read-out: GI; in short: as §1
# A549 = test: Growth inhibition of human A549 cells at 10 uM after 48 hrs by coulter counting; conditions: A549, 48 h, read-out: GI; in short: as §1
# K562 = test: Growth inhibition of human K562 cells at 10 uM after 48 hrs by coulter counting; conditions: K562, 48 h, read-out: GI; in short: as §1
smiles,measurement,setting,value
COc1ccc(/C=C2\CCCC3=C2N=C2SC=CN2C3c2ccc(OC)c(OC)c2)cc1OC (centres undefined),inhibition of growth at 10 µM,CCRF-CEM,> 10%
same,inhibition of growth at 10 µM,IGROV-1,> 10%
same,inhibition of growth at 10 µM,HCC 2998,14.9%
same,inhibition of growth at 10 µM,HOP-62,> 10%
same,inhibition of growth at 10 µM,UO-31,27.9%
same,inhibition of growth at 10 µM,OVCAR-4,> 10%
same,inhibition of growth at 10 µM,A498,> 10%
same,inhibition of growth at 10 µM,SK-MEL-28,> 10%
same,inhibition of growth at 10 µM,HT-29,> 10%
same,inhibition of growth at 10 µM,UACC-257,10.5%
same,inhibition of growth at 10 µM,SK-MEL-2,> 10%
same,inhibition of growth at 10 µM,SF-268,> 10%
same,inhibition of growth at 10 µM,SNB-75,12.4%
same,inhibition of growth at 10 µM,RPMI-8226,> 10%
same,inhibition of growth at 10 µM,NCI-H522,10.3%
same,inhibition of growth at 10 µM,NCI-H23,> 10%
same,inhibition of growth at 10 µM,MDA-MB-435,> 10%
same,inhibition of growth at 10 µM,MOLT-4,> 10%
same,inhibition of growth at 10 µM,BT-549,> 10%
same,inhibition of growth at 10 µM,EKVX,> 10%
same,inhibition of growth at 10 µM,SNB-19,> 10%
same,inhibition of growth at 10 µM,T47D,> 10%
same,inhibition of growth at 10 µM,KM12,> 10%
same,inhibition of growth at 10 µM,SK-MEL-5,> 10%
same,inhibition of growth at 10 µM,MCF7,> 10%
same,inhibition of growth at 10 µM,NCI/ADR-RES,> 10%
same,inhibition of growth at 10 µM,ACHN,> 10%
same,inhibition of growth at 10 µM,HL-60(TB),17.5%
same,inhibition of growth at 10 µM,UACC-62,> 10%
same,inhibition of growth at 10 µM,U-251,> 10%
same,inhibition of growth at 10 µM,HCT-116,> 10%
same,inhibition of growth at 10 µM,SF-295,> 10%
same,inhibition of growth at 10 µM,NCI-H460,> 10%
same,inhibition of growth at 10 µM,SF-539,> 10%
same,inhibition of growth at 10 µM,DU-145,> 10%
same,inhibition of growth at 10 µM,M14,> 10%
same,inhibition of growth at 10 µM,NCI-H226,> 10%
same,inhibition of growth at 10 µM,CAKI-1,> 10%
same,inhibition of growth at 10 µM,[1],> 10%
same,inhibition of growth at 10 µM,LOX IMVI,16.4%
same,inhibition of growth at 10 µM,A549,> 10%
same,inhibition of growth at 10 µM,K562,> 10%
COc1ccc(/C=C2\CCCC3=C2N=C2SC=C(C)N2C3c2ccc(OC)cc2)cc1 (centres undefined),inhibition of growth at 10 µM,CCRF-CEM,> 10%
same,inhibition of growth at 10 µM,IGROV-1,> 10%
same,inhibition of growth at 10 µM,HCC 2998,> 10%
same,inhibition of growth at 10 µM,HOP-62,> 10%
same,inhibition of growth at 10 µM,UO-31,23.3%
same,inhibition of growth at 10 µM,OVCAR-4,> 10%
same,inhibition of growth at 10 µM,A498,36%
same,inhibition of growth at 10 µM,SK-MEL-28,> 10%
same,inhibition of growth at 10 µM,HT-29,> 10%
same,inhibition of growth at 10 µM,UACC-257,> 10%
same,inhibition of growth at 10 µM,SK-MEL-2,> 10%
same,inhibition of growth at 10 µM,SF-268,> 10%
same,inhibition of growth at 10 µM,SNB-75,> 10%
same,inhibition of growth at 10 µM,RPMI-8226,13.5%
same,inhibition of growth at 10 µM,NCI-H522,> 10%
same,inhibition of growth at 10 µM,NCI-H23,> 10%
same,inhibition of growth at 10 µM,MDA-MB-435,> 10%
same,inhibition of growth at 10 µM,MOLT-4,> 10%
same,inhibition of growth at 10 µM,BT-549,> 10%
same,inhibition of growth at 10 µM,EKVX,> 10%
same,inhibition of growth at 10 µM,SNB-19,> 10%
same,inhibition of growth at 10 µM,T47D,> 10%
same,inhibition of growth at 10 µM,KM12,> 10%
same,inhibition of growth at 10 µM,SK-MEL-5,> 10%
same,inhibition of growth at 10 µM,MCF7,> 10%
same,inhibition of growth at 10 µM,NCI/ADR-RES,> 10%
same,inhibition of growth at 10 µM,ACHN,> 10%
same,inhibition of growth at 10 µM,HL-60(TB),> 10%
same,inhibition of growth at 10 µM,UACC-62,> 10%
same,inhibition of growth at 10 µM,U-251,> 10%
same,inhibition of growth at 10 µM,HCT-116,> 10%
same,inhibition of growth at 10 µM,SF-295,> 10%
same,inhibition of growth at 10 µM,NCI-H460,> 10%
same,inhibition of growth at 10 µM,SF-539,> 10%
same,inhibition of growth at 10 µM,DU-145,> 10%
same,inhibition of growth at 10 µM,M14,> 10%
same,inhibition of growth at 10 µM,NCI-H226,> 10%
same,inhibition of growth at 10 µM,CAKI-1,12.5%
same,inhibition of growth at 10 µM,[1],> 10%
same,inhibition of growth at 10 µM,LOX IMVI,> 10%
same,inhibition of growth at 10 µM,A549,> 10%
same,inhibition of growth at 10 µM,K562,> 10%
